Each block holds one substance with its values, some of them ahead of it.
How the values were obtained:
[1] = Degradation of [3H]-THF-γ2 on incubation with mouse whole blood; format: in vitro ADME; conditions: 37 °C, radio-TLC; for amount of minor degradation product, % of total: over the 60 min incubation with [3H]-THF
[2] = cited from earlier work
[3] = Degradation of [3H]-THF-γ2 on incubation with human whole blood; format: in vitro ADME; conditions: 37 °C, radio-TLC, mean ± SD, n = 3
Outline: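 Heparinized whole blood from three healthy male donors. 1 ml was pre-warmed 5 min at 37 °C, then spiked with [3H]-THF (Pro- or C-terminal Leu-labelled; final 93 nmol ml−1) and shaken at 37 °C, sampled 0–60 min. Stopped with ice-cold water/acetonitrile; supernatants were dichloromethane-extracted. The aqueous phase went to silica radio-TLC with 1 cm scintillation counting, and fragments were assigned by synthetic-peptide Rf. Mean ± […], n = 3.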

[4] = Degradation of [3H]-THF-γ2 on incubation with rat whole blood; format: in vitro ADME; conditions: 37 °C, radio-TLC, mean ± SD, n = 3
[5] = 60 min incubation with [3H]-THF

Substance: H-LEDGPK-OH [1–6]
amount of minor degradation product, % of total [1]: < 10 % of total

Substance: H-LEDGPKFL-OH [THF-γ2]
half-life of THF in human plasma [2]: about 12 min

Substance: H-Gly-Pro-Lys-Phe-Leu-OH [4–8]
amount of minor degradation product, % of total [1]: < 10 % of total

Second part, the substance after the results:

concentration of degradation product, % of the total peptides present ([3]; 5 min incubation with [3H]-THF): 2.16% ± 0.96 | concentration of degradation product, % of the total peptides present ([4]; 5 min incubation with [3H]-THF): 4.72% ± 1.05 | concentration of degradation product, % of the total peptides present [4, 5]: 54.90% ± 0.87 | concentration of degradation product, % of the total peptides present ([1]; 60 min incubation with [3H]-THF, mean ± SD, n = 3): 36.52% ± 2.69
Substance: H-Glu-Asp-Gly-Pro-Lys-OH [2–6]

concentration of degradation product, % of the total peptides present [3, 5]: 30.36% ± 7.84 | concentration of degradation product, % of the total peptides present ([4]; 20 min incubation with [3H]-THF): 27.80% ± 3.32
Substance: H-DGPKFL-OH [3–8]

From PMC7274130 (Biochimica et Biophysica Acta. Proteins and Proteomics, 2020)
